Data from publication PMC6548570 (Bioorganic & medicinal chemistry, 2019).

What was measured:
Mouse liver microsomal = type: in vitro ADME; settings: 37 °C
In short: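 Mouse liver microsomes (0.4 mg/mL) with NADPH in 0.5 M phosphate buffer, test compound at 10 μM. T0 samples quenched at once with 2 volumes ice-cold acetonitrile; others shaken 60 min at 37 °C, then quenched likewise. Verapamil-HCl as control. After centrifugation, parent quantified by UPLC/MS (SRM). % remaining = (60 min/0 min concentration)×100; duplicate runs, mean reported.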

sigma-1 = sigma-1 (Homo sapiens, UniProt Q99720); experiment: Radioligand binding assay against sigma-1
Chain of sigma-1 (Q99720 whole entry): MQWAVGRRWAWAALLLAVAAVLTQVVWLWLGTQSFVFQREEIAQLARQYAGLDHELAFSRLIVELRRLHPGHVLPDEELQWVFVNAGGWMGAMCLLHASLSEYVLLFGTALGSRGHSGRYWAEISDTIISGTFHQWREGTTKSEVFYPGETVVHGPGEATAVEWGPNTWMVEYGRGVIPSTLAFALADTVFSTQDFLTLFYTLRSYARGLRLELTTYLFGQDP

sigma-2 = sigma-2 (Homo sapiens, UniProt Q5BJF2); experiment: Radioligand binding assay against sigma-2; settings: for pKi ± SEM Sigma-2: displacement of [3H]-DTG, <5 = not >50% inhibition at 10 μM single concentration
Chain of sigma-2 (Q5BJF2 whole entry): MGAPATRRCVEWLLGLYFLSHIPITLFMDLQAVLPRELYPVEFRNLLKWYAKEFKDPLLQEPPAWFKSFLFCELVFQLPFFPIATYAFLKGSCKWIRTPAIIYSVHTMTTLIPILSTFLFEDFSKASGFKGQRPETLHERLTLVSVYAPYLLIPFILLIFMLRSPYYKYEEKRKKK

| Structure (SMILES) | pKi ± SEM Sigma-2 (sigma-2) [M] | activity against sigma-2 (in words) (sigma-2) | other results |
| --- | --- | --- | --- |
| O=C(c1nn(-c2ccccc2)c2c1CC(NCc1ccccc1)CC2)N1CCCCC1 (stereo not shown) [7ab, (5-(Benzylamino)-1-phenyl-4,5,6,7-tetrahydro-1H-indazol-3-yl)(piperidin-1-yl)methanone] | – | – | consumption by liver microsomes after 60 minutes (in words) (Mouse liver microsomal): nearly-completely consumed |
| O=C(c1c2c(nn1-c1ccccc1)CCC(NCc1ccc(F)cc1)C2)N1CCCCC1 (stereo not shown) [7ba, (5-((4-Fluorobenzyl)amino)-2-phenyl-4,5,6,7-tetrahydro-2H-indazol-3-yl)(piperidin-1-yl)methanone] | – | – | fold more potent against sigma-1 compared to N-1 regioisomer 7aa (sigma-1; N-2 vs N-1 regioisomer): over 5 fold; fold more potent against sigma-2 compared to N-1 regioisomer 7aa (sigma-2; N-2 vs N-1 regioisomer): > 60 fold; consumption by liver microsomes after 60 minutes (in words) (Mouse liver microsomal): nearly-completely consumed |
| NC(=O)c1ccc(-n2nc3c(c2C(=O)N2CCCCC2)CC(NCCc2ccccc2)CC3)cc1 (stereo not shown) [7bg, 4-(5-(Phenethylamino)-3-(piperidine-1-carbonyl)-4,5,6,7-tetrahydro-2H-indazol-2-yl)benzamide] | <5 | – | – |
| O=C(c1nn(-c2ccccc2)c2c1CC(NCc1ccc(F)cc1)CC2)N1CCCCC1 (stereo not shown) [7aa, (5-((4-Fluorobenzyl)amino)-1-phenyl-4,5,6,7-tetrahydro-1H-indazol-3-yl)(piperidin-1-yl)methanone] | <5 | no activity | – |
| O=C(c1c2c(nn1-c1ccc(F)cc1)CCC(NCc1ccc(F)cc1)C2)N1CCCCC1 (stereo not shown) [7bf, (5-((4-Fluorobenzyl)amino)-2-(4-fluorophenyl)-4,5,6,7-tetrahydro-2H-indazol-3-yl)(piperidin-1-yl)methanone] | – | – | selectivity for sigma-1 against sigma-2 (sigma-1; sigma-1 over sigma-2): over 500 fold |
| O=C(c1c2c(nn1-c1ccccc1)CCC(NCCc1ccc(C(F)(F)F)cc1)C2)N1CCCCC1 (stereo not shown) [7bc, (2-Phenyl-5-((4-(trifluoromethyl)phenethyl)amino)-4,5,6,7-tetrahydro-2H-indazol-3-yl)(piperidin-1-yl)methanone] | <5 | – | – |
| O=C(c1nn(Cc2ccccc2)c2c1CC(NCCc1ccncc1)CC2)N1CCCCC1 (stereo not shown) [7ag, (1-Benzyl-5-((2-(pyridin-4-yl)ethyl)amino)-4,5,6,7-tetrahydro-1H-indazol-3-yl)(piperidin-1-yl)methanone] | <5 | – | – |
| O=C(c1nn(-c2ccccc2)c2c1CC(NCCc1cccc(O)c1)CC2)N1CCCCC1 (stereo not shown) [7af, (5-((3-Hydroxyphenethyl)amino)-1-phenyl-4,5,6,7-tetrahydro-1H-indazol-3-yl)(piperidin-1-yl)methanone] | <5 | – | – |
| O=C(c1nn(-c2ccccc2)c2c1CC(NCCc1ccc(C(F)(F)F)cc1)CC2)N1CCCCC1 (stereo not shown) [7ac, (1-Phenyl-5-((4-(trifluoromethyl)phenethyl)amino)-4,5,6,7-tetrahydro-1H-indazol-3-yl)(piperidin-1-yl)methanone] | <5 | – | – |

Now from value to compound, other results behind:

| pKi ± SEM Sigma-2 (sigma-2) [M] | activity against sigma-2 (in words) (sigma-2) | Structure (SMILES) | other results |
| --- | --- | --- | --- |
| <5 | complete loss of activity | CCCn1nc(C(=O)N(C)C)c2c1CCC(NC(=O)c1ccc(F)cc1)C2 (stereo not shown) [compound 13, 5-(4-Fluorobenzamido)-N,N-dimethyl-1-propyl-4,5,6,7-tetrahydro-1H-indazole-3-carboxamide] | activity against sigma-1 (in words) (sigma-1): complete loss of activity |
| <5 | – | O=C(c1nn(Cc2ccccc2)c2c1CC(NCc1ccc(F)cc1)CC2)N1CCCCC1 (stereo not shown) [7ah, (1-Benzyl-5-((4-fluorobenzyl)amino)-4,5,6,7-tetrahydro-1H-indazol-3-yl)(piperidin-1-yl)methanone] | – |
| <5 | completely lost | CCCn1nc(C(=O)N(C)C)c2c1CCC(SCc1ccc(F)cc1)C2 (stereo not shown) [compound 11, 5-((4-Fluorobenzyl)thio)-N,N-dimethyl-1-propyl-4,5,6,7-tetrahydro-1H-indazole-3-carboxamide] | activity against sigma-1 (in words) (sigma-1): completely lost |
| <5 | completely lost | CCCn1nc(C(=O)N(C)C)c2c1CCC(OCc1ccc(F)cc1)C2 (stereo not shown) [compound 9, 5-((4-Fluorobenzyl)oxy)-N,N-dimethyl-1-propyl-4,5,6,7-tetrahydro-1H-indazole-3-carboxamide] | activity against sigma-1 (in words) (sigma-1): completely lost |
| <5 | complete loss of activity | CCCn1nc(C(=O)N(C)C)c2c1CCC(NS(=O)(=O)c1ccc(F)cc1)C2 (stereo not shown) [compound 14, 5-((4-Fluorophenyl)sulfonamido)-N,N-dimethyl-1-propyl-4,5,6,7-tetrahydro-1H-indazole-3-carboxamide] | activity against sigma-1 (in words) (sigma-1): complete loss of activity |
